The test system of data set [1] is Mus musculus. Kind of data set: Anti-inflammatory activity in C57BL6 mouse model of CCl4-induced hepatic fibrosis assessed as reduction in inflammatory cell infiltration in hepatic tissue at 0.1 mg/kg, ig administered 2 times per week for 4 weeks by H and E staining based assay. Format: functional, organism-based. A digest of the protocol: (§1)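 Male SPF C57BL6 mice (20 ± 2 g), acclimatized for at least one week under controlled temperature, humidity and light cycle. Hepatic fibrosis was induced with CCl4, with control and model groups run alongside. Liver tissue was H&E-stained and examined by light microscopy for inflammatory cell infiltration, hepatocyte degeneration and fibrosis.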

The test system of data set [2] is Mus musculus. In words: Anti-inflammatory activity in C57BL6 mouse model of CCl4-induced hepatic fibrosis assessed as reduction in blue collagen fibers in hepatic tissue at 0.1 mg/kg, ig administered 2 times per week for 4 weeks by masson staining based assay. Format: functional, organism-based. An outline of the steps:
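Male SPF C57BL6 mice (20 ± 2 g), housed at 22 ± 2 °C and 50% humidity with a 12 h light/dark cycle, acclimatized for at least one week. CCl4-induced hepatic fibrosis model, groups compared with untreated control and CCl4 model groups. Liver sections were Masson-stained, and blue collagen fibers were scored by light microscopy.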

Data set [3] deals with Mus musculus. Kind of data set: Anti-inflammatory activity in C57BL6 mouse model of CCl4-induced hepatic fibrosis assessed as reduction in hepatic fibrosis at 0.1 mg/kg, ig administered 2 times per week for 4 weeks by H and E staining based assay. Format: functional, organism-based. An outline of the steps:
as §1

The nature of data set [4]: Cytotoxicity against mouse RAW264.7 cells assessed as cell viability at 40 uM after 24 hrs by MTT assay relative to control. Format: cell-based. The conditions noted are these: read-out: Activity. A general note: Tetrazolium dyes change colour on reduction, which living cells bring about.
Data set [5] concerns RAW264.7. In words: Anti-inflammatory activity in mouse RAW264.7 cells assessed as inhibition of LPS-induced NO production at 40 uM preincubated for 2 hrs followed by LPS addition measured after 20 hrs by Griess assay relative to control. Format: functional. A digest of the protocol:
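Macrophages (RAW264.7) are pretreated 2 h with compound at 40 μM, then held with or without LPS (1 μg mL–1) for 20 h. Released NO is measured with Griess reagent. Results are means ± SD (n = 3) from at least three independent experiments.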
(In general: The Griess reaction detects nitrite, a stable product of nitric oxide.)

In data set [6] the test system is RAW264.7. Kind of data set: Anti-inflammatory activity in mouse RAW264.7 cells assessed as inhibition of LPS-induced IL-6 production at 10 to 40 uM preincubated for 2 hrs followed by LPS addition measured after 20 hrs by ELISA. Format: functional, cell-based. An outline of the steps:
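RAW264.7 cells are pretreated 2 h with compound at 40 or 10 μM, then held with or without LPS (1 μg mL–1) for 20 h. Supernatant IL-6 is quantified by ELISA. Results are means ± SD (n = 3) of at least three independent experiments.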

The nature of data set [7]: Inhibition of LPS-induced IkBalpha phosphorylation in mouse RAW264.7 cells at 10 to 30 uM after 30 mins by Western blot analysis. For orientation: Immunoblotting shows a protein as a band on a membrane.
Data set [8] deals with Mus musculus. In words: Anti-inflammatory activity in C57BL6 mouse model of CCl4-induced hepatic fibrosis assessed as reduction in hepatic fibrosis at 100 to 200 mg/kg, ig administered 2 times per week for 4 weeks by H and E staining based assay. Format: functional, organism-based. A digest of the protocol: (§2)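 Male SPF C57BL6 mice (20 ± 2 g) are acclimatized at least one week at 22 ± 2 °C, 50% humidity, 12 h light/dark, with free food and water. CCl4 induces hepatic fibrosis. Groups are control, model, colchicine 0.1 mg kg–1, and test article at 100 or 200 mg kg–1. Liver sections are scored by light microscopy after H&E and Masson staining.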

The target in data set [9] is Transcription factor p65 (Mus musculus) (UniProt Q04207). Kind of data set: Inhibition of LPS-induced NF-kB p65 nuclear tanslocation in mouse RAW264.7 cells at 20 to 30 uM preincubated for 1 hr followed by LPS addition measured after 3 hrs by DAPI staining based immunofluorescence assay. Format: cell-based. A digest of the protocol: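 For p65 nuclear translocation, RAW264.7 cells are pretreated 1 h with test article, then stimulated with LPS (1 μg mL–1) for 3 h before immunofluorescence imaging.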

Data set [10] concerns RAW264.7. In words: Anti-inflammatory activity in mouse RAW264.7 cells assessed as inhibition of LPS-induced iNOS protein expression measured after 20 hrs by Western blot analysis. Format: functional, cell-based. A digest of the protocol: (§3)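 RAW264.7 cells are treated with graded concentrations of test article, then held with or without LPS (1 μg mL–1) for 20 h. iNOS and COX-2 protein are measured. The NF-κB inhibitor Bay 11-7082 (20 μM) serves as reference. Results are means ± SD (n = 3) of at least three independent experiments.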

The subject of data set [11] is Mus musculus. In words: Anti-inflammatory activity in C57BL6 mouse model of CCl4-induced hepatic fibrosis assessed as reduction in inflammatory cell infiltration in hepatic tissue at 100 to 200 mg/kg, ig administered 2 times per week for 4 weeks by H and E staining based assay. Format: functional, organism-based. A digest of the protocol:
as §2

Data set [12] deals with RAW264.7. Kind of data set: Inhibition of LPS-induced ERK phosphorylation in mouse RAW264.7 cells after 30 mins by Western blot analysis. Format: cell-based. An outline of the steps: (§4)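 RAW264.7 cells are exposed to 10–30 μM test article plus LPS (1 μg mL–1) for 30 min. Total and phosphorylated proteins are probed by western blot: NF-κB p65 and IκB, with Bay 11-7082 (20 μM) as reference, and JNK, ERK1/2 and p38 MAPK. Results are means ± SD (n = 3) from at least three independent experiments.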

In data set [13] the target is Transcription factor p65 (Mus musculus) (UniProt Q04207). Kind of data set: Inhibition of LPS-induced NF-kB p65 phosphorylation in mouse RAW264.7 cells at 10 to 30 uM after 30 mins by Western blot analysis. Format: cell-based. An outline of the steps:
as §4

Data set [14] relates to RAW264.7. In words: Anti-inflammatory activity in mouse RAW264.7 cells assessed as inhibition of LPS-induced COX2 protein expression measured after 20 hrs by Western blot analysis. Format: functional, cell-based. An outline of the steps: as §3
For data set [15], the system named is Mus musculus. Kind of data set: Anti-inflammatory activity in C57BL6 mouse model of CCl4-induced hepatic fibrosis assessed as reduction in blue collagen fibers in hepatic tissue at 100 to 200 mg/kg, ig administered 2 times per week for 4 weeks by masson staining based assay. Format: functional, organism-based. A digest of the protocol: as §2

Activity, viability and inhibition data for seven compounds are collected here from ChEMBL document CHEMBL4261539, “18α-Glycyrrhetinic acid monoglucuronide as an anti-inflammatory agent through suppression of the NF-κB and MAPK signaling pathway” (Medchemcomm, 2017).

Active and inactive are the calls of the source. No cut-off for these calls is given here. A value given as a limit tells only on which side of the number the result lay.

Broadly, the inhibition is the change of the read-out against control, counted positive when it falls.

Transcription factor p65 (Mus musculus), sequence (Q04207 whole entry): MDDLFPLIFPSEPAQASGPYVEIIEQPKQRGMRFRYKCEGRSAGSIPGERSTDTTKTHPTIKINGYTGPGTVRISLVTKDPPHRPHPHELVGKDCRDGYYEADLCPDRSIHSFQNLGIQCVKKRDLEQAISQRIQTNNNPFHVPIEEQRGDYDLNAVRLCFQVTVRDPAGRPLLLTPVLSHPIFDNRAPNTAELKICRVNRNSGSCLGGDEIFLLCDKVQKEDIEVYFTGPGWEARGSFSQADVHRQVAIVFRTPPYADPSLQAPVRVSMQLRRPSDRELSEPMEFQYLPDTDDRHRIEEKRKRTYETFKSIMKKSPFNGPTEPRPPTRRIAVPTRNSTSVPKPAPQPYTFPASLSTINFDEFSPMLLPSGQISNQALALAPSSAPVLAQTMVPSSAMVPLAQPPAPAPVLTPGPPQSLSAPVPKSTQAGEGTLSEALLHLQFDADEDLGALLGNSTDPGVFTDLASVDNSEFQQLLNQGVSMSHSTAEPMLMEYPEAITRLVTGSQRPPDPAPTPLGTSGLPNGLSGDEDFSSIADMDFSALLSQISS

Turning to `COc1cc2c(c(OC)c1OC)-c1ccc(OC)c(=O)cc1[C@@H](NC(C)=O)CC2`, the result with Mus musculus [1], in the data set on Mus musculus [2] and in the data set on Mus musculus [3] was Active.
In the case of `CC1(C)[C@@H](O)CC[C@]2(C)[C@H]3C(=O)C=C4[C@@H]5C[C@@](C)(C(=O)O)CC[C@]5(C)CC[C@@]4(C)[C@]3(C)CC[C@@H]12` [ENOXOLONE], the viability at 24 h, 40 µM in data set [4] is over 96%. The inhibition entry in the data set on RAW264.7 [5] and in the data set with RAW264.7 [6] was “Active” throughout.
Take `CC1(C)[C@@H](O[C@H]2O[C@H](C(=O)O)[C@@H](O)[C@H](O)[C@H]2O)CC[C@]2(C)[C@H]3C(=O)C=C4[C@H]5C[C@@](C)(C(=O)O)CC[C@]5(C)CC[C@@]4(C)[C@]3(C)CC[C@@H]12`: the inhibition entry (in [7]; in [9]; in data set [13]; in the data set with RAW264.7 [6]) was “Active” in each case. The outcome in the data set on Mus musculus [8], with Mus musculus [11] and in the data set with Mus musculus [15] was Active. In addition, in [4], the viability at 24 h, 40 µM is over 96%. Further, the inhibition result with RAW264.7 [10], in the data set on RAW264.7 [12] and with RAW264.7 [14] was “Dose-dependent effect” throughout. Moreover, the inhibition at 40 µM with RAW264.7 [5] was over 70%.
Regarding `CC1(C)[C@@H](O)CC[C@]2(C)[C@H]3C(=O)C=C4[C@H]5C[C@@](C)(C(=O)O)CC[C@]5(C)CC[C@@]4(C)[C@]3(C)CC[C@@H]12` [18alpha-GLYCYRRHETINIC ACID], in data set [4], the viability at 24 h, 40 µM is over 96%. For the same compound, the inhibition entry in the data set on RAW264.7 [5] and in the data set on RAW264.7 [6] was “Active” throughout.
Regarding `CC1(C)[C@@H](O[C@H]2O[C@H](C(=O)O)[C@@H](O)[C@H](O)[C@H]2O[C@@H]2O[C@H](C(=O)O)[C@@H](O)[C@H](O)[C@H]2O)CC[C@]2(C)[C@H]3C(=O)C=C4[C@H]5C[C@@](C)(C(=O)O)CC[C@]5(C)CC[C@@]4(C)[C@]3(C)CC[C@@H]12`, in [4], the viability at 24 h, 40 µM is over 96%. The inhibition result in the data set with RAW264.7 [5] and in the data set with RAW264.7 [6] was “Active” in each case.
Take `CC1(C)[C@@H](O[C@H]2O[C@H](C(=O)O)[C@@H](O)[C@H](O)[C@H]2O[C@@H]2O[C@H](C(=O)O)[C@@H](O)[C@H](O)[C@H]2O)CC[C@]2(C)[C@H]3C(=O)C=C4[C@@H]5C[C@@](C)(C(=O)O)CC[C@]5(C)CC[C@@]4(C)[C@]3(C)CC[C@@H]12` [GLYCYRRHIZIN]: the viability at 24 h, 40 µM in data set [4] was over 96%. The inhibition result in the data set on RAW264.7 [5] and in the data set on RAW264.7 [6] was “Active” each time.
With `CC1(C)[C@@H](O[C@H]2O[C@H](C(=O)O)[C@@H](O)[C@H](O)[C@H]2O)CC[C@]2(C)[C@H]3C(=O)C=C4[C@@H]5C[C@@](C)(C(=O)O)CC[C@]5(C)CC[C@@]4(C)[C@]3(C)CC[C@@H]12`, the viability at 24 h, 40 µM in [4] was over 96%. Also, the inhibition result in the data set on RAW264.7 [5] and in the data set on RAW264.7 [6] was “Active” throughout.
